The source made the active and inactive calls.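 The calls were made as follows, unless noted: active = GFP response above 150% of the DMSO level; inconclusive = fewer than 70 events counted for a yeast strain; inactive = the rest.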
Legend:
[1] = RPL19A-GFP modulators, yeast TOR pathway, confirmation, cell-based, S. cerevisiae, flow cytometry, cherry picks, mother/daughter gates (AID 2270;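 active = GFP response below 50% of the DMSO control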); conditions: S. cerevisiae RPL19A-GFP strain, 3 h, at 10 µM, stronger effect = lower value, 100 = same GFP as DMSO wells
[2] = LAP4-GFP expression modulators in yeast, confirmation, cell-based, cherry picks, flow cytometry, mother/daughter gates (AID 2271;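 active = GFP response above 150% of the DMSO control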;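 also: ratio of sample to DMSO plate mean so 100% equals DMSO level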); conditions: S. cerevisiae LAP4-GFP strain, 3 h, at 10 µM, stronger effect = higher value, 100 means same as DMSO control
Procedure, shortened: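 Measured by: GFP by flow cytometry. Test system: GFP-fusion yeast strain. Input: yeast cells seeded at OD600 of 0.2. Timing: 30 °C, 3 h compound incubation, rotating. Buffer or medium: synthetic complete medium for yeast. Benchmarks: DMSO-only negative wells, rapamycin 400 ng/mL positive wells. Compound: 10 µM single dose.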

[3] = modulators of MEP2-GFP levels in yeast, confirmation, S. cerevisiae, flow cytometry GFP, cherry picks (AID 2272;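 active = GFP response above 150% of the DMSO control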;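 also: ratio of well signal to plate DMSO mean so 100% equals DMSO level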); conditions: S. cerevisiae MEP2-GFP strain, 3 h, at 10 µM, stronger effect = higher value
[4] = AGP1-GFP expression modulators, hit retest, confirmation, cell-based, flow cytometry, S. cerevisiae, cherry picks (AID 2273);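 also: median GFP channel fluorescence over the whole cell population gate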; conditions: S. cerevisiae AGP1-GFP strain, 3 h, at 10 µM
[5] = modulators of CIT2-GFP expression in yeast, confirmation, S. cerevisiae, GFP fusion, cherry picks, mother/daughter gates (AID 2274); conditions: S. cerevisiae CIT2-GFP strain, flow cytometry, 3 h, at 10 µM, stronger effect = higher value
[6] = measured here: daughter cell gate
[7] = measured here: mother cell gate
[8] = measured here: daughter cell gate response
[9] = measured here: mother cell gate response

Row | SMILES | GFP response vs DMSO [1] | GFP response vs DMSO [1, 6] | GFP response vs DMSO [1, 7] | GFP response relative to DMSO [2] | GFP response relative to DMSO [2, 8] | GFP response relative to DMSO [2, 9] | GFP response vs DMSO [3] | GFP response, % of DMSO [4] | GFP response, % of DMSO [5] | GFP response, % of DMSO [5, 6] | GFP response, % of DMSO [5, 7]
1 | CCOc1cc(/C=C2\N=C(C)OC2=O)cc(Br)c1OCC(=O)OC | 98.2% (inactive) | 100% | 96.9% | 133% (inactive) | 128% | 134% | 102% (inactive) | 94% (inactive) | 99.3% (inactive) | 102% | 94.5%
2 | CCN1/C(=C/c2ccc3cc(C)ccc3[n+]2CC)Sc2ccc3sccc3c21 | 96.7% (inactive) | 74.3% | 92.3% | 316% (active) | 155% | 287% | 244% (active) | 118% (inactive) | 132% (inactive) | 110% | 133%
3 | O=C(Nc1ccc(NC(=O)c2cc3ccccc3o2)cc1)c1ccco1 | 100% (inactive) | 97.6% | 101% | 97% (inactive) | 95.9% | 97.3% | 101% (inactive) | 106% (inactive) | 98.8% (inactive) | 99.2% | 98.1%
4 | CCN(CC)CCCN(Cc1cc2cc3c(cc2[nH]c1=O)OCO3)C(=S)Nc1ccccc1 | 87.4% (inactive) | 74.2% | 80.4% | 135% (inactive) | 104% | 131% | 139% (inactive) | 133% (inactive) | 126% (inactive) | 103% | 120%
5 | CCOc1ccc(N/N=C(/C#N)C(N)=O)cc1 | 82.7% (inactive) | 65.8% | 81.8% | 237% (active) | 182% | 250% | 176% (active) | 113% (inactive) | 161% (active) | 128% | 159%
6 | Cc1ccc(NC(=S)N(CCCN2CCOCC2)Cc2cccs2)c(C)c1 | 97.6% (inactive) | 97.8% | 97.9% | 102% (inactive) | 104% | 101% | 99.5% (inactive) | 96% (inactive) | 99.3% (inactive) | 100% | 98%
7 | O=[N+]([O-])c1ccc(S(=O)(=O)c2ccccc2)nc1 | 84.5% (inactive) | 96.4% | 77.4% | 176% (active) | 156% | 174% | 126% (inactive) | 114% (inactive) | 108% (inactive) | 131% | 91.5%
8 | CCc1c(C)c2cc(Cl)c(O)c(CN(C)C)c2oc1=O | 95.1% (inactive) | 95.6% | 94.8% | 95.3% (inactive) | 99% | 93.4% | 106% (inactive) | 93.9% (inactive) | 95.8% (inactive) | 95.8% | 94.9%
9 | O=C1C(Cl)=C(Nc2ccc(F)cc2)C(=O)N1CCc1ccccc1 | 100% (inactive) | 99.3% | 101% | 95.7% (inactive) | 95.9% | 96.2% | 101% (inactive) | 104% (inactive) | 100% (inactive) | 101% | 99.3%
10 | Cc1nn2c(N3CCOCC3)c3c(nc2c1-c1ccccc1)CCCC3 | 103% (inactive) | 102% | 102% | 101% (inactive) | 96% | 102% | 103% (inactive) | 103% (inactive) | 103% (inactive) | 101% | 102%
11 | CC(C)CC[n+]1ccccc1/C=C/c1ccc(N(C)C)cc1 | 98.2% (inactive) | 94.9% | 95.5% | 107% (inactive) | 108% | 107% | 126% (inactive) | 107% (inactive) | 115% (inactive) | 119% | 113%
12 | CCC(=O)Nc1cccc(C(=O)/C=C/c2cc(Br)ccc2OC)c1 | 98.8% (inactive) | 99.2% | 97.7% | 103% (inactive) | 98.7% | 110% | 104% (inactive) | 97.2% (inactive) | 93.9% (inactive) | 94.8% | 91.2%
13 | CC1=NNC(=O)/C1=C\c1cn(-c2ccccc2)nc1-c1ccccc1 | 98% (inactive) | 82.8% | 95.5% | 242% (active) | 164% | 236% | 110% (inactive) | 124% (inactive) | 115% (inactive) | 93.7% | 104%
14 | COc1cccc(NC(=O)Nc2ccc3c(c2)nnn3C)c1 | 97.8% (inactive) | 98.1% | 96.9% | 103% (inactive) | 102% | 104% | 100% (inactive) | 97.2% (inactive) | 101% (inactive) | 103% | 101%
15 | O=C(Nc1ccccc1C(F)(F)F)c1cc(-c2ccc(O)cc2)on1 | 98.8% (inactive) | 97% | 99.2% | 108% (inactive) | 102% | 108% | 102% (inactive) | 94% (inactive) | 101% (inactive) | 98.3% | 98%
16 | CC[n+]1ccc(/C=C/c2c[nH]c3ccccc23)cc1 | 100% (inactive) | 101% | 98.8% | 104% (inactive) | 104% | 105% | 128% (inactive) | 102% (inactive) | 117% (inactive) | 119% | 119%
17 | CCCOc1ccc(C(=O)NNC(=S)NC(=O)c2ccco2)cc1 | 124% (inactive) | 111% | 110% | 175% (active) | 148% | 167% | 137% (inactive) | 131% (inactive) | 134% (inactive) | 132% | 121%

Row | SMILES | GFP response vs DMSO [1] | GFP response vs DMSO [1, 6] | GFP response vs DMSO [1, 7] | GFP response relative to DMSO [2] | GFP response relative to DMSO [2, 8] | GFP response relative to DMSO [2, 9] | GFP response vs DMSO [3] | GFP response, % of DMSO [4] | GFP response, % of DMSO [5] | GFP response, % of DMSO [5, 6] | GFP response, % of DMSO [5, 7]
18 | O=C1c2ccsc2SCCN1Cc1ccc(Cl)cc1 | 93.6% (inactive) | 86% | 97% | 135% (inactive) | 128% | 144% | 91.3% (inactive) | 93.9% (inactive) | 82.2% (inactive) | 80.1% | 82.6%
19 | CC(=O)Nc1cccc(/C(C)=N/NC(=O)c2ccccc2Cl)c1 | 98.2% (inactive) | 97.9% | 98.7% | 102% (inactive) | 102% | 99.3% | 100% (inactive) | 101% (inactive) | 99.7% (inactive) | 101% | 99.7%
20 | Cc1ccc(C(=O)c2c3ccccc3[n+]([O-])n2CCO)cc1 | 97% (inactive) | 97.4% | 96.6% | 96.7% (inactive) | 96% | 94% | 98.3% (inactive) | 97.6% (inactive) | 96.9% (inactive) | 99.1% | 97.3%
21 | O=C1CC(SCc2nc3ccccc3[nH]2)C(=O)N1c1ccc(F)cc1 (centres undefined) | 102% (inactive) | 101% | 100% | 110% (inactive) | 108% | 109% | 110% (inactive) | 106% (inactive) | 108% (inactive) | 108% | 107%
22 | COc1ccccc1NC1=C(Cl)C(=O)N(c2ccccc2)C1=O | 103% (inactive) | 103% | 103% | 93.7% (inactive) | 92% | 94.1% | 103% (inactive) | 97% (inactive) | 103% (inactive) | 105% | 101%
23 | O=S(=O)(c1ccccc1)c1ccc(C(F)(F)F)cn1 | 97.6% (inactive) | 98.3% | 97.8% | 96.1% (inactive) | 95.1% | 95.1% | 101% (inactive) | 101% (inactive) | 95.9% (inactive) | 96.8% | 95.7%
24 | COc1ccc(N=Nc2ccc(O)c3ncccc23)cc1 | 99.5% (inactive) | 100% | 98.8% | 199% (active) | 189% | 200% | 116% (inactive) | 94.5% (inactive) | 109% (inactive) | 113% | 103%
25 | Cc1ccc(/C(N)=N/OC(=O)c2ccc(F)cc2)cc1 | 102% (inactive) | 102% | 99.2% | 128% (inactive) | 111% | 129% | 108% (inactive) | 76.8% (inactive) | 134% (inactive) | 121% | 133%
26 | Cc1ccc(C(=O)N/C(=C/c2ccco2)C(=O)N2CCOCC2)cc1 | 103% (inactive) | 100% | 104% | 105% (inactive) | 106% | 104% | 101% (inactive) | 102% (inactive) | 95.9% (inactive) | 97.4% | 95.6%
27 | Cc1cccn2c(=O)c(/C=C(\C#N)C(N)=O)c(N3CCN(Cc4ccc5c(c4)OCO5)CC3)nc12 | 101% (inactive) | 101% | 102% | 101% (inactive) | 103% | 101% | 101% (inactive) | 100% (inactive) | 110% (inactive) | 110% | 112%
28 | O=C(N/N=C\c1ccc(F)cc1)c1cc(OCC(F)(F)F)ccc1OCC(F)(F)F | 99.1% (inactive) | 99.3% | 99.2% | 100% (inactive) | 95% | 99.5% | 102% (inactive) | 105% (inactive) | 105% (inactive) | 106% | 103%
29 | COc1cccc(C(=O)Nc2ccccc2)c1 | 98.2% (inactive) | 97.4% | 96.7% | 106% (inactive) | 102% | 106% | 105% (inactive) | 95.2% (inactive) | 94% (inactive) | 93.6% | 92.6%
30 | O=[N+]([O-])c1cc(O)c2ncccc2c1 | 99.1% (inactive) | 94.2% | 97.5% | 205% (active) | 200% | 204% | 114% (inactive) | 94.3% (inactive) | 122% (inactive) | 112% | 131%
31 | Cc1ccc(S(=O)(=O)Cc2cc(F)c([N+](=O)[O-])cc2[N+](=O)[O-])cc1 | 74.2% (inactive) | 88.4% | 62.6% | 251% (active) | 146% | 223% | 127% (inactive) | 105% (inactive) | 89.7% (inactive) | 84.1% | 72.8%
32 | CC(=O)c1ccc(N2CCN(S(=O)(=O)c3ccc4c(c3)CC(C)N4C(C)=O)CC2)cc1 (centres undefined) | 95.8% (inactive) | 93.9% | 91.9% | 98.9% (inactive) | 97.5% | 98.4% | 103% (inactive) | 98.8% (inactive) | 104% (inactive) | 99.3% | 103%
33 | Cc1csc(Nc2ccccc2C(F)(F)F)n1 | 96.2% (inactive) | 94.2% | 95.9% | 105% (inactive) | 104% | 108% | 101% (inactive) | 94.3% (inactive) | 97.2% (inactive) | 97.6% | 94.9%
34 | O=C1C(Cl)=C(Nc2ccccc2O)C(=O)N1c1ccccc1 | 97.4% (inactive) | 98% | 97.1% | 112% (inactive) | 108% | 113% | 104% (inactive) | 103% (inactive) | 99.3% (inactive) | 100% | 98%

Reference: PubChem BioAssay
